Source: PubChem BioAssay (Johns Hopkins Ion Channel Center)
TRPC4 agonist = TRPC4 (mouse) channel activation | Q9QUQ5 | HEK293 TRPC4beta/mu-opioid, Fluo4 calcium fluorescence; active compounds read high | B-score at 10 µM | actives 0.49% (n = 310,000) | AID 2237;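 active = B-score above 5 SD of library B-scores, and initial fluorescence ratio not above library mean plus 5 SD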;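 also: positive B-score marks a calcium rise read as TRPC4 activation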
Target sequence (Q9QUQ5 whole entry, looked up): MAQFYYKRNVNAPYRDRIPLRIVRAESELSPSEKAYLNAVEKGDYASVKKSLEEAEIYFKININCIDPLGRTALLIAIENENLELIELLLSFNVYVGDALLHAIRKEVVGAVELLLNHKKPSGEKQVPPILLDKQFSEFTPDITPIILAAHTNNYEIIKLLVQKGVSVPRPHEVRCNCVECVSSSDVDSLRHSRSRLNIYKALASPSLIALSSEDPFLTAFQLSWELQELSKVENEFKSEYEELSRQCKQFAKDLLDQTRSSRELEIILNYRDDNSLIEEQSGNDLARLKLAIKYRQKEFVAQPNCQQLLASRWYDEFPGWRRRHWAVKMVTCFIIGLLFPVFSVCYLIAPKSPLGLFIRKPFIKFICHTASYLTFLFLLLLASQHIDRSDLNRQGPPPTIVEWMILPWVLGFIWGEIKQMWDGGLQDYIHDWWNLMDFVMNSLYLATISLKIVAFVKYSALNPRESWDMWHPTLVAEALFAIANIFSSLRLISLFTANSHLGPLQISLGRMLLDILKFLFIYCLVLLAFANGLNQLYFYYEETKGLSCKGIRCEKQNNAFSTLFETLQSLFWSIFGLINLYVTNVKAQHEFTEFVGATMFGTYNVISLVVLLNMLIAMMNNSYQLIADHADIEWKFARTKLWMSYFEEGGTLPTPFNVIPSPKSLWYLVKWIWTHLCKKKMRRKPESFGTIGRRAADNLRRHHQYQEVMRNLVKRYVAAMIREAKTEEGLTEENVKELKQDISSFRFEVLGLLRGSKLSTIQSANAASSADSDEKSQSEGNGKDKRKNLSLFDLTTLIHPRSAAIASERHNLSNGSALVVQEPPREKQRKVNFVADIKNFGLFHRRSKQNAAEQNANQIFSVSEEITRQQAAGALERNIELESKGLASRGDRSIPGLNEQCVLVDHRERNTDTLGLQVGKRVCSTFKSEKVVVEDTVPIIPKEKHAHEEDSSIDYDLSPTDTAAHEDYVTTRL
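System – HEK293 cells stably co-expressing mouse TRPC4beta and mu-opioid receptor · Signal – Fluo4 calcium-sensitive dye fluorescence, kinetic, 1 Hz baseline · Benchmarks – buffer (low) and maximal DAMGO (high) · Read-out – B score of integrated fluorescence ratio per well · Incubation – dye loading 45 min room temperature, 110 s kinetic read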
TRPC6 activator = mouse TRPC6 channel activation | B-score at 10 µM | Q61143 | actives 0.13% (n = 310,000) | HEK293-TRPC6 membrane potential dye fluorescence; active compounds read high;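 active = B-score of the integrated fluorescence ratio above library mean plus 3 SD, and starting fluorescence ratio within library mean plus 5 SD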;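 also: higher score means more depolarization so channel activation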
TRPC6 inh = mouse TRPC6 channel inhibition; HEK293-TRPC6, membrane potential dye, ACh-evoked depolarization; active compounds read low; B-score at 10 µM; actives 1.1% (n = 310,000); AID 2553;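 active = B-score under library mean minus 3 SD, initial fluorescence not abnormally high, positive integrated signal ratio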;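 also: B-score derived from integrated fluorescence ratio over the kinetic read; more negative B-score means stronger inhibition of depolarization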
TRPC4 potent = allosterically enhances the mouse TRPC4 cation channel. Q9QUQ5. HEK293 TRPC4beta/mu-opioid, DAMGO EC20, Fluo-4 Ca2+ flux; active compounds read high. B-score at 10 µM. actives 0.42% (n = 310,000). AID 2227;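 active = B-score of calcium response area above 5 SD of library B-scores, with initial fluorescence ratio within 5 SD of library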;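 also: B-score of integrated fluorescence ratio over time as area under calcium response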
TRPC4 inh = TRPC4 (mouse) channel inhibition; B-score at 10 µM; actives 0.39% (n = 300,000); Q9QUQ5; HEK293 TRPC4beta/mu-opioid, DAMGO-evoked Fluo4 calcium flux; active compounds read low;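 active = B-score over 3 SD under the library average, no early fluorescence shift, positive overall ratio signal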
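Material: HEK293 cells with stable TRPC4beta plus mu-opioid receptor expression; probe or stimulus: DAMGO in two steps, submaximal then maximal; technique: Fluo4 calcium fluorescence by kinetic imaging, 5 s 1 Hz baseline; measure: integrated fluorescence ratio relative to baseline, converted to per-well B score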
The depositor's hits bear a star; i = inactive. Shown are actives, neighbours in structure and some others; about 2.3% of the full set was active somewhere.

SMILES | TRPC4 agonist | TRPC6 activator | TRPC6 inh | TRPC4 potent | TRPC4 inh
Cn1c(SCCOc2ccccc2F)nc2ccccc2c1=O | i | i | i | 16* | i
CC(C)Cc1nc(N2CCN(C(=O)c3ccco3)CC2)c(C#N)c2c1CCCC2 | i | i | i | i | i
O=C(COc1ccc2c3c(c(=O)oc2c1)CCC3)Nc1ccccn1 | i | i | i | i | i
Cn1c(NCc2ccccc2O)nc2ccccc21 | i | i | i | i | -6*
COC(=O)C1=C(C)N(Cc2ccccc2)C(=NCc2ccccc2)N[C@H]1c1cccc(F)c1 | i | i | i | i | i
CC(C)(C)c1ccc(C(=O)NC(=S)NNC(=O)COc2ccccc2)cc1 | 72* | i | i | i | -6*
CCOc1ccc(CCNC(=O)c2ccc3c(=O)[nH]c4c(C(=O)NC(C)C)sc(=S)n4c3c2)cc1 | i | i | i | 18* | i
CCOc1ccccc1N(CC(=O)N1CCOCC1)S(=O)(=O)c1ccc(SC)cc1 | 175* | i | i | i | i
CCN(CC(=O)NC(C)(C)C)C(=O)C(c1ccccc1)c1ccccc1 | i | i | i | i | i
COc1nc(N=C(N)N)nc2ccc(C)cc12 | i | i | i | i | -5*
CN(C)C(CNC(=O)c1ccccc1OCc1ccc(Cl)cc1)c1ccco1 (stereo unspecified) | i | i | i | i | -7*
N#Cc1c(Oc2ccc3ccccc3c2)sc(C(=O)c2ccccc2)c1N | i | i | i | 12* | i
CC[C@H](C)[C@H](NC(N)=O)C(=O)NCCc1ccc(Cl)cc1Cl | i | i | i | i | i
CSCCC(NC(=O)c1ccccc1)C(=O)N/N=C(\C)c1ccccc1 (stereo unspecified) | i | i | i | i | i
CCn1cc(CNCc2cn(-c3ccccc3C)nc2-c2ccc(OC)c(F)c2)cn1 | 129* | i | i | i | i
Cc1cccc2c(C(=O)N3CCN(c4ccccn4)CC3)cc(-c3cccc(Br)c3)nc12 | i | i | i | i | i
CCCCN(CC)CCNC(=O)C1CCCN(S(=O)(=O)c2cccc3nsnc23)C1 (stereo unspecified) | 73* | i | i | i | i
O=C1NC2NC(=O)N(C(Cc3ccccc3)C(=O)O)C2N1 (stereo unspecified) | i | i | i | i | i
O=Cc1c(SCCO)nc2ccccn2c1=O | i | i | i | i | i
Cc1ccc2[nH]c3c(c2c1)CNCC3 | i | i | i | i | i
COc1cccc(CN2CCN(C(=O)c3cccc(OC)c3)CC2)c1 | i | i | i | i | i
CN1CCCC(OC(=O)c2cc(Br)ccc2Cl)C1 (stereo unspecified) | 126* | i | i | 10* | i
Cc1cccc(C)c1OCC(O)CN (stereo unspecified) | 163* | i | i | i | i
CCCCn1c2ccccc2c2nnc(SCCN3CCCCC3)nc21 | i | i | i | i | -7*
O=C(Cc1ccc(Cl)cc1)NNC(=S)NC(=O)c1cccs1 | 107* | i | i | i | i
SMILES | TRPC4 agonist | TRPC6 activator | TRPC6 inh | TRPC4 potent | TRPC4 inh
CCc1cccc(OCC(=O)Nc2ccc(C(=O)O)cc2NC(=O)COc2cccc(CC)c2)c1 | i | i | i | i | -8*
CCCOc1ccc(C(=O)NCC(c2cccs2)N(C)C)cc1OC (stereo unspecified) | i | i | i | i | i
COC(=O)COc1ccc(C(=O)Cn2c(NCCCO)nc3ccccc32)cc1 | i | i | i | i | i
COc1c(Cl)cc(Cl)cc1CNCCNCCO | i | i | i | 11* | i
COc1ccc(C(CNC(=O)C2CC(=O)N(Cc3ccc(C)cc3)C2)N(C)C)cc1 (stereo unspecified) | 66* | i | i | i | i
Cc1ccc(C(C(=O)NCc2ccc(F)cc2)N(Cc2ccco2)C(=O)c2snc(C(N)=O)c2N)o1 (stereo unspecified) | i | i | i | i | i
Cc1ccc(C)c2nc(Cl)c(C3NC(=O)c4ccccc4N3)cc12 (stereo unspecified) | i | i | i | 15* | i
Cn1c(-c2ccc(F)cc2)cnc1NCc1ccc(F)cc1F | i | i | i | i | -6*
Cc1ccc(C2(C(F)(F)F)N=C3Sc4cc(C)ccc4N3C(=O)N2)cc1 (stereo unspecified) | i | i | i | i | i
CCCCCC(=O)NNC(=S)NC(=O)c1cccc([N+](=O)[O-])c1 | 60* | i | i | i | i
COC(=O)C1CN(C(=O)COc2ccc(Cl)cc2Cl)c2ccccc2O1 (stereo unspecified) | i | i | i | i | i
Cc1ccc(S(=O)(=O)N(CC(=O)N2CCOCC2)c2ccccc2F)cc1 | i | i | i | i | i
Clc1ccc(-c2c[n+](Cc3cccc(Cl)c3)c3n2CCC3)cc1 | i | i | i | i | -6*
Clc1cccc2c3c([nH]c12)CCNC3 | i | i | i | 16* | i
COc1ccccc1N1CCN(CC(C)N(C(=O)C2CCCCC2)c2ccccn2)CC1 (stereo unspecified) | i | i | i | i | -6*
O=C(Nc1ccccc1OCc1ccccc1)c1ccccc1Br | i | i | i | i | i
CN1CCN(Cc2nc3c([nH]2)c(=O)[nH]c(=O)n3C)CC1 | 72* | i | i | i | i
C=CCn1cnc2c(nnn2Cc2ccc(F)cc2)c1=O | i | i | i | i | i
CCCN1C2CCCC1CC(NC(=S)Nc1cc(C)cc(C)c1)C2 (stereo unspecified) | i | i | i | i | i
O=C(c1ccc(CN2CCOCC2)cc1)N1CCN(c2ccccc2)CC1 | i | i | i | i | -6*
O=C(c1cccs1)N1CCN(c2ncc(Br)cn2)CC1 | 175* | i | i | i | i
COc1ccc(/C=C/C(=O)Nc2cccc(S(=O)(=O)NC3=NCCCCC3)c2)cc1 | i | i | i | i | i
CN1CCN(c2ccc(NC(=O)c3ccc(-c4ccc(Br)cc4)o3)cc2)CC1 | 48* | i | i | i | -7*
Cc1ccc2[nH]c(C(=O)O)c(-c3ccccc3)c2c1 | i | i | i | i | i
CCN(CC)C(=O)CCc1nnc(CCc2c[nH]c3ccccc23)o1 | i | i | i | i | i
CCCCCCc1ccc(N2C[C@H](Cc3ccccc3)[C@@H](CC(=O)NCc3ccc(OC)cc3)C2=O)cc1 | i | i | i | i | i
Cc1cc(C)cc(NC(=O)CSc2nnc(-c3cc(C)[nH]n3)n2N)c1 | i | i | i | i | i
